According to ChEMBL document CHEMBL1142321, “Selection of a respiratory syncytial virus fusion inhibitor clinical candidate. 2. Discovery of a morpholinopropylaminobenzimidazole derivative (TMC353121)” (J Med Chem, 2008):
Converted amounts (≈) assume the structure as drawn.

Tests used:
[1] = Cytotoxicity against human HeLaM cells by MTT assay; format: functional, M-HeLa
[2] = system: Respiratory syncytial virus; experiment: Inhibition of RSV by MTT assay; format: functional, organism-based; details: human respiratory syncytial virus
Outline: (§1)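 HeLaM epithelial-like cells infected with RSV with or without a range of compound concentrations; viability read by MTT after 1 week incubation. OD measured spectrophotometrically and pEC50 derived. Virus, cell and cytotoxicity controls on every plate, reference compounds in every test; runs failing control criteria rejected.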

[3] = Half life in Sprague-Dawley rat lung; format: ADME, organism-based
[4] = system: Respiratory syncytial virus; experiment: Antiviral activity in RSV infected cotton rat model assessed as log reduction of viral titer at 1.25 mg/mL by aerosol administration 1 hr prior to viral challenge; format: functional
Outline: (§2)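 Single aerosol from an ultrasonic nebulizer for 1 h, given 1 h before RSV challenge; dose stated as drug concentration in the nebulizer reservoir. BALF collected by lung flushing with physiological water 4 days after challenge. Virus titre measured by plaque titration; log reduction calculated against untreated control animals.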

[5] = AUC (0 to infinity) in Sprague-Dawley rat plasma at 2 mg/kg, iv; format: ADME, organism-based; design: time infinity, dose 2 mg/kg, route intravenous
[6] = system: Respiratory syncytial virus; experiment: Antiviral activity against RSV Cl11 replication in HeLa cells; format: functional, organism-based; details: for EC50: human respiratory syncytial virus, HeLa; outline: as §1
[7] = system: Respiratory syncytial virus; experiment: Antiviral activity against RSV CI57 replication in HeLa cells; format: functional, organism-based; details: for EC50: human respiratory syncytial virus, HeLa; outline: as §1
[8] = Half life in Sprague-Dawley rat plasma at 2 mg/kg, iv; format: ADME, organism-based; design: dose 2 mg/kg, route intravenous
[9] = system: Respiratory syncytial virus; experiment: Antiviral activity against RSV R6LO replication in HeLa cells; format: functional, organism-based; details: for EC50: human respiratory syncytial virus, HeLa; outline: as §1
[10] = system: Respiratory syncytial virus; experiment: Antiviral activity against RSV R1LO replication in HeLa cells; format: functional, organism-based; details: for EC50: human respiratory syncytial virus, HeLa; outline: as §1
[11] = system: Respiratory syncytial virus; experiment: Antiviral activity in RSV infected cotton rat model assessed as log reduction of viral titer at 0.25 mg/mL by aerosol administration 1 hr prior to viral challenge; format: functional; outline: as §2
[12] = Absolute bioavailability in Sprague-Dawley rat plasma at 10 mg/kg, po; format: ADME, organism-based
[13] = AUC (0 to infinity) in Sprague-Dawley rat plasma at 10 mg/kg, po; format: ADME, organism-based; design: time infinity, dose 10 mg/kg, route oral
[14] = system: Respiratory syncytial virus; experiment: Antiviral activity against RSV LO replication in HeLa cells; format: functional, organism-based; outline: as §1
[15] = system: Respiratory syncytial virus; experiment: Antiviral activity against RSV CI42 replication in HeLa cells; format: functional, organism-based; details: for EC50: human respiratory syncytial virus, HeLa; outline: as §1
[16] = system: Respiratory syncytial virus; experiment: Antiviral activity in RSV infected cotton rat model assessed as log reduction of viral titer at 10 mg/kg, iv 72 hrs prior to viral challenge; format: functional
Outline: (§3)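 Cotton rats received a single iv dose at set times before (minus) or after (plus) RSV challenge. Day 4 after challenge, lungs flushed with physiological water and BALF virus titre measured by plaque titration. Log reduction calculated against untreated controls.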

[17] = system: Respiratory syncytial virus; experiment: Antiviral activity in RSV infected cotton rat model assessed as log reduction of viral titer at 10 mg/kg, iv 24 hrs prior to viral challenge; format: functional; outline: as §3
[18] = system: Respiratory syncytial virus; experiment: Antiviral activity in RSV infected cotton rat model assessed as log reduction of viral titer at 10 mg/kg, iv 1 hrs prior to viral challenge; format: functional; outline: as §3
[19] = system: Respiratory syncytial virus; experiment: Antiviral activity in RSV infected cotton rat model assessed as log reduction of viral titer at 10 mg/kg, iv 4 hrs prior to viral challenge; format: functional; outline: as §3
[20] = system: Respiratory syncytial virus; experiment: Antiviral activity in RSV infected cotton rat model assessed as log reduction of viral titer at 5 mg/mL by aerosol administration 1 hr prior to viral challenge; format: functional; outline: as §2
[21] = system: Respiratory syncytial virus; experiment: Antiviral activity in RSV infected cotton rat model assessed as log reduction of viral titer at 2 mg/kg, iv 5 mins prior to viral challenge; format: functional; outline: as §3
[22] = system: Respiratory syncytial virus; experiment: Antiviral activity in RSV infected cotton rat model assessed as log reduction of viral titer at 10 mg/kg, po 2 hrs prior to viral challenge; format: functional
Outline: (§4)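 Cotton rats dosed once orally by gavage 2 h before RSV challenge. BALF obtained by lung lavage with physiological water 4 days after challenge, virus titred by plaque assay. Log reduction expressed versus untreated control animals.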

[23] = system: Respiratory syncytial virus; experiment: Antiviral activity against RSV CI41 replication in HeLa cells; format: functional, organism-based; details: for EC50: human respiratory syncytial virus, HeLa; outline: as §1
[24] = system: Respiratory syncytial virus; experiment: Antiviral activity in RSV infected cotton rat model assessed as log reduction of viral titer at 20 mg/mL by aerosol administration 1 hr prior to viral challenge; format: functional; outline: as §2
[25] = system: Respiratory syncytial virus; experiment: Antiviral activity in RSV infected cotton rat model assessed as log reduction of viral titer at 10 mg/kg, iv after 24 hrs of viral challenge; format: functional; outline: as §3
[26] = system: Respiratory syncytial virus; experiment: Antiviral activity in RSV infected cotton rat model assessed as log reduction of viral titer at 40 mg/kg, po 2 hrs prior to viral challenge; format: functional; outline: as §4
[27] = Volume of distribution in Sprague-Dawley rat plasma at 2 mg/kg, iv; format: ADME, organism-based; design: dose 2 mg/kg, route intravenous
[28] = system: Respiratory syncytial virus; experiment: Antiviral activity in RSV infected cotton rat model assessed as log reduction of viral titer at 10 mg/kg, iv 48 hrs prior to viral challenge; format: functional; outline: as §3
[29] = system: Respiratory syncytial virus; experiment: Antiviral activity against RSV R2LO replication in HeLa cells; format: functional, organism-based; details: for EC50: human respiratory syncytial virus, HeLa; outline: as §1
[30] = system: Respiratory syncytial virus; experiment: Antiviral activity in RSV infected cotton rat model assessed as log reduction of viral titer at 10 mg/kg, iv 96 hrs prior to viral challenge; format: functional; outline: as §3
[31] = system: Respiratory syncytial virus; experiment: Antiviral activity in RSV infected cotton rat model assessed as log reduction of viral titer at 10 mg/kg, iv after 3 hrs of viral challenge; format: functional; outline: as §3
[32] = system: Respiratory syncytial virus; experiment: Antiviral activity in RSV infected cotton rat model assessed as log reduction of viral titer at 10 mg/kg, iv 5 mins prior to viral challenge; format: functional; outline: as §3
[33] = Cmax in Sprague-Dawley rat plasma at 10 mg/kg, po; format: ADME, organism-based; design: dose 10 mg/kg, route oral
[34] = Plasma clearance in Sprague-Dawley rat at 2 mg/kg, iv; format: ADME, organism-based; design: dose 2 mg/kg, route intravenous

Cc1cccc(N(CCO)Cc2ccc3nc(NCCCN4CCOCC4)n(Cc4nc(C)ccc4O)c3c2)c1
pCC50 [1]: 5 | EC50 [2]: 0.501 nM

Cc1cccc(NCc2ccc3nc(NC4CCN(CCO)CC4)n(Cc4nc(C)ccc4O)c3c2)c1
half-life [3]: 67.7 h | pCC50 [1]: 4.4 | EC50 [2]: 1.58 nM

Cc1ccc(O)c(Cn2c(NCCCN3CCOCC3)nc3ccc(CNc4ccccc4CCO)cc32)n1
half-life [3]: 20.1 h | pCC50 [1]: 4.7 | EC50 [2]: 0.794 nM

Cc1cc(C)cc(NCc2ccc3nc(NCC(O)CO)n(Cc4nc(C)ccc4O)c3c2)c1 (configuration not stated)
pCC50 [1]: 4.3 | EC50 [2]: 31.6 nM

Cc1cccc(/C=C/c2ccc3nc(NC4CCN(CCN)CC4)n(Cc4nc(C)ccc4O)c3c2)c1
pCC50 [1]: 5.1 | EC50 [2]: 3.16 nM

Cc1cc(C)cc(NCc2ccc3nc(NCCCN4CCN(C)CC4)n(Cc4nc(C)ccc4O)c3c2)c1
pCC50 [1]: 5 | EC50 [2]: 3.98 nM

Cc1ccc(O)c(Cn2c(NC3CCN(C)CC3)nc3ccc(C(O)c4ccccc4)cc32)n1 (configuration not stated)
pCC50 [1]: <4 | EC50 [2]: 158 nM

Cc1ccc(O)c(Cn2c(NC3CCN(CC(N)C(C)C)CC3)nc3c(C)ccnc32)n1 (configuration not stated)
pCC50 [1]: 4.3 | EC50 [2]: 0.1 nM

CCCCNc1nc2ccc(CNc3cc(C)cc(C)c3)cc2n1Cc1nc(C)ccc1O
pCC50 [1]: 5.1 | EC50 [2]: > 100000 nM

Cc1ccc(CCCO)c(NCc2ccc3nc(NCCCN4CCOCC4)n(Cc4nc(C)ccc4O)c3c2)c1
Activity [4]: 1 | AUC(0-inf) [5]: 354 ng·h/mL | pEC90 [6]: 10 | EC50 ([6]; read-out: EC50): 0.03 ng/mL | EC50 ([6]; read-out: Log EC50 (converted)): 0.0501 nM | pEC90 [7]: 9.8 | EC50 ([7]; read-out: EC50): 0.04 ng/mL | EC50 ([7]; read-out: Log EC50 (converted)): 0.0794 nM | half-life [8]: 10.3 h | pEC90 [9]: <6.7 | EC50 ([9]; read-out: EC50): 0.04 ng/mL | EC50 ([9]; read-out: Log EC50 (converted)): 0.0794 nM | half-life [3]: 25.1 h | pEC90 [10]: 7.5 | EC50 ([10]; read-out: EC50): 7.03 ng/mL | EC50 ([10]; read-out: Log EC50 (converted)): 12.6 nM | Activity [11]: 0.6 | bioavailability [12]: 14% | AUC(0-inf) [13]: 246 ng·h/mL | pEC90 [14]: 9.6 | EC50 ([14]; human respiratory syncytial virus, HeLa): 0.07 ng/mL (≈ 0.000125 µM) | pEC90 [15]: 10.1 | EC50 ([15]; read-out: EC50): 0.02 ng/mL | EC50 ([15]; read-out: Log EC50 (converted)): 0.0316 nM | Activity [16]: 0.4 | Activity [17]: 0.5 | Activity [18]: 0.9 | Activity [19]: 0.9 | pCC50 [1]: 5.1 | CC50 ([1]; Homo sapiens, M-HeLa): 4440 ng/mL (≈ 7.94 µM) | Activity [20]: 1.5 | Activity [21]: 0.4 | Activity [22]: 0.4 | pEC90 [23]: 10.1 | EC50 ([23]; read-out: EC50): 0.02 ng/mL | EC50 ([23]; read-out: Log EC50 (converted)): 0.0316 nM | Activity [24]: 1.6 | Activity [25]: 0.2 | Activity [26]: 0.8 | Vd [27]: 79.3 L/kg | Activity [28]: 0.3 | pEC90 [29]: <4 | EC50 ([29]; read-out: EC50): 280 ng/mL | EC50 ([29]; read-out: Log EC50 (converted)): 501 nM | Activity [30]: 0.2 | Activity [31]: 0.5 | Activity [32]: 1.2 | Cmax [33]: 47.3 ng/mL | clearance [34]: 90 mL/min/kg

Cc1cc(C)cc(NCc2ccc3nc(NC4CCN(C)CC4)n(Cc4nc(C)ccc4O)c3c2)c1
pCC50 [1]: 4.3 | EC50 [2]: 2.51 nM

Cc1ccc(O)c(Cn2c(NCCCN3CCOCC3)nc3ccc(CNc4ccccc4CCCO)cc32)n1
pCC50 [1]: 4.9 | EC50 [2]: 0.251 nM

Cc1ccc(O)c(Cn2c(NC3CCN(C)CC3)nc3ccc(CNc4ccccc4)cc32)n1
pCC50 [1]: 4.5 | EC50 [2]: 15.8 nM

Cc1cc(C)cc(NCc2ccc3nc(NC4CCN(CCO)CC4)n(Cc4nc(C)ccc4O)c3c2)c1
half-life [3]: 84.9 h | pCC50 [1]: 4.5 | EC50 [2]: 1.58 nM

Cc1cccc(SCc2ccc3nc(NC4CCN(C)CC4)n(Cc4nc(C)ccc4O)c3c2)c1
pCC50 [1]: 4.4 | EC50 [2]: 251 nM

Cc1ccc(O)c(Cn2c(NC3CCN(C)CC3)nc3ccc(CN(C)c4ccccc4)cc32)n1
pCC50 [1]: 5.2 | EC50 [2]: 39.8 nM
